Results taken from ChEMBL document CHEMBL1142624, “Nematicidal constituents of the aerial parts of Lantana camara” (2000).

Legend:
Assay type in all cases: functional
[1] = tested on: Meloidogyne incognita; assay: Nematicidal activity against Meloidogyne incognita assessed as larval mortality at 1% drug concentration after 72 hrs
In short: (§1)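 Larvae were held in Petri dishes with test solutions diluted from stock to 1.0%, alongside a furadan standard and a distilled water control, at 28 ± 2 °C for up to 72 h. Each treatment was replicated twice. At 24, 48 and 72 h, one dish per treatment was scored for mortality under a stereomicroscope. Immobility was confirmed as irreversible by transfer to distilled water. Percent mortality was averaged over three replicates.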

[2] = tested on: Meloidogyne incognita; assay: Nematicidal activity against Meloidogyne incognita assessed as larval mortality at 1% drug concentration after 24 hrs; in short: as §1
[3] = tested on: Meloidogyne incognita; assay: Nematicidal activity against Meloidogyne incognita assessed as larval mortality at 1% drug concentration after 48 hrs; in short: as §1

| Compound | Activity [1] [%] | Activity [2] [%] | Activity [3] [%] |
| --- | --- | --- | --- |
| COc1ccc(-c2cc(=O)c3c(O)c(OC)c(O[C@@H]4O[C@H](COC(C)=O)[C@@H](O)[C@H](O)[C@H]4O)cc3o2)cc1 [LANTANONE] | 95 | 90 | 95 |
| CNC(=O)Oc1cccc2c1OC(C)(C)C2 [CARBOFURAN] | 100 | 100 | 100 |
| CC(=O)O[C@@H]1C[C@@H](C)[C@H](C)[C@H]2C3=CC[C@@H]4[C@]56CC[C@@](O)(OC5)C(C)(C)C6CC[C@@]4(C)[C@]3(C)CC[C@]21C(=O)O (some centres not stated) [CAMARINIC ACID] | 100 | 100 | 100 |
| COc1ccc(-c2cc(=O)c3c(O)c(OC)c(O[C@@H]4O[C@H](CO)[C@@H](O)[C@H](O)[C@H]4O)cc3o2)cc1 [LINAROSIDE] | 90 | 85 | 90 |
